Experimental data as given in ChEMBL document CHEMBL1123795, “Inhibitors of dopamine beta-hydroxylase. 3. Some 1-(pyridylmethyl)imidazole-2-thiones” (J Med Chem, 1987).

Experiments:
[1] = molecular target: T1, Dopamine beta-hydroxylase (Rattus norvegicus, UniProt Q05754); experiment: Inhibition of Dopamine beta hydroxylase in spontaneously hypertensive rats; Value ranges from 89-121
T1 sequence (Q05754 whole entry): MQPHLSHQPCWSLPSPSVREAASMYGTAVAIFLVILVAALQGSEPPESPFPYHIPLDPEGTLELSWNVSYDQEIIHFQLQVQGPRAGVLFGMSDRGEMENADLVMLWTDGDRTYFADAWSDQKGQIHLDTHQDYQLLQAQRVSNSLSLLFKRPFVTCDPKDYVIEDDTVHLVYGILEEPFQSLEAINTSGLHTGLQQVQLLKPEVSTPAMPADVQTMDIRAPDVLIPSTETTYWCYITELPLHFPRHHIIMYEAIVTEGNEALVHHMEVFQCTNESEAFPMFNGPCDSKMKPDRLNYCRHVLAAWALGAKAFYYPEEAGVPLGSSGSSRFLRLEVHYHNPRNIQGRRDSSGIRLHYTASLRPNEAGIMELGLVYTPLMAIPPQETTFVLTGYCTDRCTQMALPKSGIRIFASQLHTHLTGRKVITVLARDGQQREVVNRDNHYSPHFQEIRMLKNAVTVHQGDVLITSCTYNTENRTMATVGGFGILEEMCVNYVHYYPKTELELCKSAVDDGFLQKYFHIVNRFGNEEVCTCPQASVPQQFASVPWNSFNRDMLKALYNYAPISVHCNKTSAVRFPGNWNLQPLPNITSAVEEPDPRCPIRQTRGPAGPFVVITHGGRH

Rattus norvegicus [2] = experiment: Percent increase in DA/NE ratio was determined from assay of DA and NE in the mesenteric artery of spontaneously hypertensive rat after two doses for 50 mg/kg peroral administration; format: functional; conditions: route oral
How it was run: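 SHR received two 50 mg/kg doses 18 h apart as suspensions in a 5% PEG 400, 1% methocel vehicle. DA and NE were then assayed in mesenteric artery. The percent change in DA/NE ratio (±SEM) was expressed relative to vehicle-dosed controls.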

Rattus norvegicus [3] = experiment: Antihypertensive activity was determined by decrease in blood pressure response in spontaneously hypertensive rat was determined after intraperitoneal administration at a dose of 50 mg/kg; format: functional
How it was run: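 SHR received a single 50 mg/kg ip dose given as a solution in 20% DMF. Blood pressure was read 2 h after dosing, and the reduction (±SEM) was expressed relative to vehicle-dosed control animals.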

[4] = molecular target: T1, Dopamine beta-hydroxylase; experiment: Inhibition of Dopamine beta hydroxylase in spontaneously hypertensive rats; Value ranges from 21-35
[5] = molecular target: T1, Dopamine beta-hydroxylase; experiment: Inhibition of Dopamine beta hydroxylase in spontaneously hypertensive rats; Value range from 8.9-13
[6] = molecular target: T1, Dopamine beta-hydroxylase; experiment: Inhibition of Dopamine beta hydroxylase in spontaneously hypertensive rats; Value ranges from 76-220
[7] = molecular target: T2, Dopamine beta-hydroxylase (Rattus norvegicus) (UniProt Q05754); experiment: Inhibition of Dopamine beta hydroxylase in spontaneously hypertensive rats at a concentration of 10e-4
T2 sequence (whole entry): T1 sequence (Q05754 whole entry)
How it was run: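 The DBH assay was run in vitro, with percent inhibition of product formation versus control measured at 10⁻⁴ M compound.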

[8] = molecular target: T1, Dopamine beta-hydroxylase
[9] = molecular target: T1, Dopamine beta-hydroxylase; experiment: Inhibition of Dopamine beta hydroxylase in spontaneously hypertensive rats; Value ranges from 1.3-4.6
[10] = molecular target: T1, Dopamine beta-hydroxylase; experiment: Inhibition of Dopamine beta hydroxylase in spontaneously hypertensive rats; Value ranges from 0.4-1.1

| SMILES | inhibition [7] | Increase (Rattus norvegicus [2]) | Decrease in blood pressure (Rattus norvegicus [3]) | also measured |
| --- | --- | --- | --- | --- |
| Sc1nccn1Cc1cccnc1 |  | 52% | 34 mmHg | IC50 [1]: 104 µM |
| Oc1ccc(Cn2ccnc2S)nc1 |  |  | 22 mmHg | IC50 [4]: 27 µM |
| S=c1[nH]ccn1Cc1ccccc1 |  |  |  | IC50 [5]: 11 µM |
| Sc1nccn1Cc1ccccn1 |  | 141% | 35 mmHg | IC50 [6]: 131 µM |
| Fc1cc(F)cc(Cn2cc[nH]c2=S)c1 |  | 407% | 50 mmHg | IC50 [8]: 1.2 µM |
| COc1ccc(Cn2ccnc2S)cn1 | 17% |  |  |  |
| Oc1ccc(Cn2cc[nH]c2=S)cc1 |  | 95% | 22 mmHg | IC50 [9]: 2.6 µM |
| CCCCc1ccc(C(=O)O)nc1 [FUSARIC ACID] |  | 80% | 54 mmHg | IC50 [10]: 0.7 µM |

Further lines, with some results ahead:

| inhibition [7] | SMILES | Increase (Rattus norvegicus [2]) | Decrease in blood pressure (Rattus norvegicus [3]) | also measured |
| --- | --- | --- | --- | --- |
| 7% | Oc1ccc(Cn2ccnc2S)cn1 |  |  |  |
| 17% | Sc1nccn1Cc1ccncc1 | 49% | 38 mmHg |  |
